According to ChEMBL document CHEMBL1142402, “Synthesis of curcumin mimics with multidrug resistance reversal activities” (Bioorg Med Chem, 2008):
pIC50: −log10 of the molar value. Activity calls are given as the source filed them. No cut-off for these calls is given here.

How the values were obtained:
KB [1] = experiment: Cytotoxicity against human KB cells assessed as cell viability at 10 uM after 48 hrs by MTS assay; assay type: functional; conditions: read-out: Activity
Method in brief: (§1)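 KB (P-gp-negative) and KBV20C (P-gp-expressing) cells were grown in RPMI 1640 with 10% FBS and 1% penicillin/streptomycin. KBV20C cells were maintained with 20 nM vincristine. Cells were exposed to each compound at 10 µM for 48 h. Viability (%) was read by MTS. Values are means ± standard deviation of three experiments.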

[2] = Cytotoxicity against multidrug resistant P-gp expressing human KBV20C cells assessed as cell viability at 10 uM after 48 hrs by MTS assay; assay type: functional; conditions: read-out: Activity; method in brief: as §1
[3] = Cytotoxicity against multidrug resistant P-gp expressing human KBV20C cells assessed as cell viability in presence of vincristine by MTS assay; assay type: functional, cell-based
[4] = Cytotoxicity against multidrug resistant P-gp expressing human KBV20C cells assessed as cell viability in presence of paclitaxel by MTS assay; assay type: functional, cell-based
KBV20C = experiment: Inhibition of Pgp in multidrug resistant human KBV20C cells assessed as increase in intracellular accumulation of Rh123; assay type: cell-based
Method in brief: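 They were then incubated a further 3 h with Rh123 and washed with PBS. Mean intracellular Rh123 fluorescence was measured by flow cytometry and expressed relative to control. Values are means ± SD of three independent experiments, compared by Student's t-test.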

KB [5] = experiment: Cytotoxicity against human KB cells assessed as cell viability after 48 hrs by MTS assay; assay type: functional, cell-based
[6] = Cytotoxicity against multidrug resistant P-gp expressing human KBV20C cells assessed as cell viability after 48 hrs by MTS assay; assay type: functional, cell-based

CCCC(=O)Nc1cccc(C(=O)/C=C/c2ccc(O)c(OC)c2)c1
viability at 10 µM (KB [1]): 77.1%
viability at 10 µM [2]: 80.8%
pIC50 [3]: 5.54
pIC50 [4]: 6.68

COc1cc(/C=C/C(=O)c2cccc(NC(=O)c3ccco3)c2)ccc1O
viability at 10 µM (KB [1]): 60.2%
viability at 10 µM [2]: 77.6%
pIC50 [3]: 5.84
pIC50 [4]: 6.68

COc1cc(/C=C/C(=O)c2cccc(NC(=O)c3ccc(Cl)cc3)c2)ccc1O
viability at 10 µM (KB [1]): 95.7%
viability at 10 µM [2]: 96.6%
pIC50 [3]: 6.32
pIC50 [4]: 7.20
Activity (KBV20C): Active

COc1cc(/C=C/C(=O)c2cccc(NC(=O)c3ccc(Cl)cc3Cl)c2)ccc1O
viability at 10 µM (KB [1]): 98.3%
viability at 10 µM [2]: 94.6%
pIC50 [3]: 6.14
pIC50 [4]: 7.35

COC(=O)CC(=O)Nc1cccc(C(=O)/C=C/c2ccc(O)c(OC)c2)c1
viability at 10 µM (KB [1]): 72.9%
viability at 10 µM [2]: 106%
pIC50 [3]: 5.42
pIC50 [4]: 6.49

COc1cc(/C=C/C(=O)CC(=O)/C=C/c2ccc(O)c(OC)c2)ccc1O [CURCUMIN]
viability at 10 µM (KB [1]): 89.2%
viability at 10 µM [2]: 93.1%
pIC50 [3]: 6.09
pIC50 [4]: 6.38

COc1cc(/C=C/C(=O)c2cccc(NC(=O)c3cc(Cl)cc(Cl)c3)c2)ccc1O
viability at 10 µM (KB [1]): 68.7%
viability at 10 µM [2]: 70.3%
pIC50 [3]: 6.39
pIC50 [4]: 7.66
Activity (KBV20C): Active

COc1cc(/C=C/C(=O)c2cccc(NC(=O)C(C)C)c2)ccc1O
viability at 10 µM (KB [1]): 67.5%
viability at 10 µM [2]: 67.7%
pIC50 [3]: 5.53
pIC50 [4]: 6.62

COc1cc(/C=C/C(=O)c2cccc(NC(C)=O)c2)ccc1O
viability at 10 µM (KB [1]): 98.2%
viability at 10 µM [2]: 92.4%
pIC50 [3]: 5.90
pIC50 [4]: 6.14

COc1cc(/C=C/C(=O)c2cccc(NC(=O)c3ccc(Cl)c(Cl)c3)c2)ccc1O
viability at 10 µM (KB [1]): 78.3%
viability at 10 µM [2]: 72.6%
pIC50 [3]: 6.07
pIC50 [4]: 7.59
Activity (KBV20C): Active

COc1ccc(CCN(C)CCC[C@](C#N)(c2ccc(OC)c(OC)c2)C(C)C)cc1OC
Activity (KBV20C): Active

COc1cc(/C=C/C(=O)c2cccc(N)c2)ccc1O
viability at 10 µM (KB [1]): 97.6%
viability at 10 µM [2]: 99.4%
pIC50 [3]: 5.90
pIC50 [4]: 6.08

CC[C@]1(O)C[C@H]2CN(CCc3c([nH]c4ccccc34)[C@@](C(=O)OC)(c3cc4c(cc3OC)N(C=O)[C@H]3[C@@](O)(C(=O)OC)[C@H](OC(C)=O)[C@]5(CC)C=CCN6CC[C@]43[C@@H]65)C2)C1 [VINCRISTINE]
pIC50 (KB [5]): 8.10
pIC50 [6]: 5.24

CC(=O)O[C@H]1C(=O)[C@@]2(C)[C@H]([C@H](OC(=O)c3ccccc3)[C@]3(O)C[C@H](OC(=O)[C@H](O)[C@@H](NC(=O)c4ccccc4)c4ccccc4)C(C)=C1C3(C)C)[C@]1(OC(C)=O)CO[C@@H]1C[C@@H]2O [PACLITAXEL]
pIC50 (KB [5]): 8.38
pIC50 [6]: 5.84

COc1cc(/C=C/C(=O)c2cccc(NC(=O)c3cccs3)c2)ccc1O
viability at 10 µM (KB [1]): 74.7%
viability at 10 µM [2]: 83.6%
pIC50 [3]: 5.85
pIC50 [4]: 6.74

CCOC(=O)C(=O)Nc1cccc(C(=O)/C=C/c2ccc(O)c(OC)c2)c1
viability at 10 µM (KB [1]): 84.7%
viability at 10 µM [2]: 103%
pIC50 [3]: 5.48
pIC50 [4]: 5.96

COc1cc(/C=C/C(=O)c2cccc(NC(=O)c3ccccc3)c2)ccc1O
viability at 10 µM (KB [1]): 89.5%
viability at 10 µM [2]: 85.5%
pIC50 [3]: 5.42
pIC50 [4]: 6.38

COc1cc(/C=C/C(=O)c2cccc(NC(=O)c3c(Cl)cccc3Cl)c2)ccc1O
viability at 10 µM (KB [1]): 93.7%
viability at 10 µM [2]: 75.3%
pIC50 [3]: 5.91
pIC50 [4]: 7.00
